Experimental data as given in ChEMBL document CHEMBL4251743, “Absolute Configuration and Pharmacology of the Poison Frog Alkaloid Phantasmidine” (J Nat Prod, 2018).
The source made the active and inactive calls. The calls are words filed in the database; no cut-off is given here.

How the values were obtained:
[1] = molecular target: T1, Neuronal acetylcholine receptor; alpha4/beta2 (Homo sapiens, UniProt P17787+P43681); test: Agonist activity at human alpha4beta2 nAChR by cell-based rubidium flux assay
Summary of the method: (§1)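 Stably transfected cells expressing rat α3β4 or human α4β2 nAChR were used near confluence. They were preloaded with 86Rb+, washed, stimulated with test agonist, and the medium was separated before lysis. Efflux was taken as medium counts over total counts. Results are the mean ± SEM of 3–4 independent experiments.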

Mus musculus [2] = test: Toxicity in iv dosed albino mouse measured after 1 hr; type: organism-based; details: in vivo
[3] = molecular target: T1, Neuronal acetylcholine receptor; alpha4/beta2; test: Agonist activity at human alpha4beta2 nAChR by cell-based rubidium flux assay relative to 100 uM nicotine; summary of the method: as §1
[4] = molecular target: Neuronal acetylcholine receptor; alpha3/beta4 (Rattus norvegicus) (UniProt P04757+P12392); test: Agonist activity at rat alpha3beta4 nAChR by cell-based rubidium flux assay relative to 100 uM nicotine
Summary of the method: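 Stably transfected cells expressing rat α3β4 or human α4β2 nAChR were used near confluence. They were preloaded with 86Rb+, washed, stimulated with test agonist, and the medium was separated before lysis. Efflux was taken as medium counts over total counts. […] Results are the mean ± SEM of 3–4 independent experiments.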

Mus musculus [5] = test: Toxicity in iv dosed Swiss-Webster mouse; type: organism-based; details: in vivo
Summary of the method: (§2)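 Weanling male White Swiss-Webster mice (15–20 g) were fasted for 12 h. Compound in physiological buffered saline was given intravenously via the tail vein. Mice were then returned to their pens for observation of signs.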

[6] = molecular target: T2, Neuronal acetylcholine receptor; alpha4/beta2 (Rattus norvegicus, UniProt P09483+P12390); test: Agonist activity at rat alpha4beta2 expressed in Xenopus oocytes at -60 mV holding potential by electrophysiology method; type: cell-based
Summary of the method: (§3)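 Defolliculated X. laevis oocytes were injected with about 50 nL of rat subunit mRNA at 1 μg/μL. For α3β2 and α4β2 the subunits were mixed 1:1. Recording was by two-electrode voltage clamp at −60 mV and about 24 °C, with perfusion in HEPES-buffered NaCl/KCl/CaCl2/MgCl2. Agonist was applied for 3–4 s every 4–5 min. Peak currents were normalised to 1 mM ACh (nAChR) or 10 μM mCPBG (5-HT3A) and fitted to the Hill equation.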

[7] = molecular target: T3, Neuronal acetylcholine receptor subunit alpha-7 (Rattus norvegicus, UniProt Q05941); test: Displacement of [3H]epibatidine from alpha7 nAChR (unknown origin) expressed in HEK cell membranes after 4 hrs by liquid scintillation counting method
Summary of the method: (§4)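 Incubation was 4 h at room temperature, followed by rapid filtration, washing and liquid scintillation counting. Nonspecific binding was defined with 300 μM nicotine. Values are the mean ± SEM of four measurements.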

[8] = molecular target: Neuronal acetylcholine receptor; test: Displacement of [3H]epibatidine from rat forebrain nAChR after 4 hrs by liquid scintillation counting method; summary of the method: as §4
Mus musculus [9] = test: Toxicity in Swiss-Webster mouse assessed as elevated respiration at 10 mg/kg, iv; type: organism-based; details: in vivo; summary of the method: as §2
Mus musculus [10] = test: Toxicity in Swiss-Webster mouse assessed as piloerection at 10 mg/kg, iv; type: organism-based; details: in vivo; summary of the method: as §2
[11] = molecular target: Neuronal acetylcholine receptor subunit alpha-7 (Rattus norvegicus) (UniProt Q05941); test: Agonist activity at rat alpha7 nAChR expressed in Xenopus oocytes at -60 mV holding potential by electrophysiology method relative to acetylcholine; type: cell-based; summary of the method: as §3
[12] = molecular target: T4, Neuronal acetylcholine receptor; alpha3/beta4 (Rattus norvegicus, UniProt P04757+P12392); test: Agonist activity at rat alpha3beta4 nAChR by cell-based rubidium flux assay; summary of the method: as §1
Homo sapiens [13] = species on record: Homo sapiens; test: Selectivity ratio of Ki for displacement of [3H]epibatidine from alpha3beta4 nAChR (unknown origin) expressed in HEK cell membranes to Ki for displacement of [3H]epibatidine from alpha4beta2 nAChR (unknown origin) expressed in HEK cell membranes
Mus musculus [14] = test: Toxicity in Swiss-Webster mouse assessed as hyperactivity at 10 mg/kg, iv; type: organism-based; details: in vivo; summary of the method: as §2
[15] = molecular target: T3, Neuronal acetylcholine receptor subunit alpha-7; test: Agonist activity at rat alpha7 nAChR expressed in Xenopus oocytes at -60 mV holding potential by electrophysiology method; type: cell-based; summary of the method: as §3
[16] = molecular target: T5, Neuronal acetylcholine receptor; alpha4/beta2 (Rattus norvegicus) (UniProt P09483+P12390); test: Agonist activity at rat alpha4beta2 expressed in Xenopus oocytes at -60 mV holding potential by electrophysiology method relative to acetylcholine; type: cell-based; summary of the method: as §3
[17] = molecular target: T2, Neuronal acetylcholine receptor; alpha4/beta2; test: Displacement of [3H]epibatidine from alpha4beta2 nAChR (unknown origin) expressed in HEK cell membranes after 4 hrs by liquid scintillation counting method; summary of the method: as §4
Homo sapiens [18] = species on record: Homo sapiens; test: Selectivity ratio of EC50 for agonist activity at rat alpha3beta4 nAChR (unknown origin) to EC50 for agonist activity at alpha4beta2 nAChR (unknown origin)
[19] = molecular target: T4, Neuronal acetylcholine receptor; alpha3/beta4; test: Displacement of [3H]epibatidine from alpha3beta4 nAChR (unknown origin) expressed in HEK cell membranes after 4 hrs by liquid scintillation counting method; summary of the method: as §4
[20] = molecular target: T6, 5-hydroxytryptamine receptor 3A (Rattus norvegicus, UniProt P35563); test: Agonist activity at rat 5HT3A expressed in Xenopus oocytes at -60 mV holding potential by electrophysiology method; type: cell-based; summary of the method: as §3
T6 sequence (P35563 whole entry): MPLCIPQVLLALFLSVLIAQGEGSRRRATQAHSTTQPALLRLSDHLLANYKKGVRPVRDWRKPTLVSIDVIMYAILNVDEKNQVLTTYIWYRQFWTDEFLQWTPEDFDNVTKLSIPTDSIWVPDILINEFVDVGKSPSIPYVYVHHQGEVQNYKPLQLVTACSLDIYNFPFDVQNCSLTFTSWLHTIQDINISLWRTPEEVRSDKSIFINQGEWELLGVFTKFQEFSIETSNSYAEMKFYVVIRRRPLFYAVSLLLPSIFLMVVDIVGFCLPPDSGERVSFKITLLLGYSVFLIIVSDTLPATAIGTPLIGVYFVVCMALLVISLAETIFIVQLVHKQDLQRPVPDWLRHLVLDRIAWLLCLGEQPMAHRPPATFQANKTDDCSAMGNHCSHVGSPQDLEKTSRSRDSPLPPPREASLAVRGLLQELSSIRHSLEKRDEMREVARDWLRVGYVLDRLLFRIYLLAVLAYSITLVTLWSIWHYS

[21] = molecular target: Neuronal acetylcholine receptor; alpha3/beta2 (Rattus norvegicus, UniProt P04757+P12390); test: Agonist activity at rat alpha3beta2 expressed in Xenopus oocytes at -60 mV holding potential by electrophysiology method; type: cell-based; summary of the method: as §3
[22] = molecular target: T5, Neuronal acetylcholine receptor; alpha4/beta2 (Rattus norvegicus); test: Agonist activity at rat alpha4beta2 expressed in Xenopus oocytes at 10 nM at -60 mV holding potential in presence of dihydro-beta-erythroidine by electrophysiology method; type: cell-based
[23] = molecular target: T7, Neuronal acetylcholine receptor; alpha3/beta2 (Rattus norvegicus) (UniProt P04757+P12390); test: Agonist activity at rat alpha3beta2 expressed in Xenopus oocytes at -60 mV holding potential by electrophysiology method relative to acetylcholine; type: cell-based; summary of the method: as §3
[24] = molecular target: T8, 5-hydroxytryptamine receptor 3A (Rattus norvegicus) (UniProt P35563); test: Agonist activity at rat 5HT3A expressed in Xenopus oocytes at -60 mV holding potential by electrophysiology method relative to metachlorophenylbiguanide; type: cell-based; summary of the method: as §3
T8 sequence (whole entry): T6 sequence (P35563 whole entry)

[25] = molecular target: Neuronal acetylcholine receptor subunit alpha-7 (Rattus norvegicus) (UniProt Q05941); test: Agonist activity at rat alpha7 nAChR expressed in Xenopus oocytes at 10 uM at -60 mV holding potential by electrophysiology method in presence of methyllycaconitine; type: cell-based
Rattus norvegicus = species on record: Rattus norvegicus; test: Selectivity ratio of EC50 for rat alpha7 nAChR expressed in Xenopus oocytes to EC50 rat alpha4beta2 expressed in Xenopus oocytes; type: cell-based
[26] = molecular target: T7, Neuronal acetylcholine receptor; alpha3/beta2 (Rattus norvegicus); test: Agonist activity at rat alpha3beta2 expressed in Xenopus oocytes at 10 nM at -60 mV holding potential in presence of dihydro-beta-erythroidine by electrophysiology method; type: cell-based
[27] = molecular target: T8, 5-hydroxytryptamine receptor 3A (Rattus norvegicus); test: Agonist activity at rat 5HT3A expressed in Xenopus oocytes at 100 uM at -60 mV holding potential in presence of tropisetron by electrophysiology method; type: cell-based
Summary of the method: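 Oocytes expressing rat 5-HT3A were held at −60 mV under two-electrode voltage clamp. Tropisetron (30 nM) was pre-applied for 2 min before 100 μM agonist was applied, with n=4.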

Mus musculus [28] = test: Toxicity in Swiss-Webster mouse assessed as piloerection at 40 ug/kg, iv measured within 1 min; type: organism-based; details: in vivo, 0.04 mg/kg; summary of the method: as §2
Mus musculus [29] = test: Toxicity in Swiss-Webster mouse assessed as elevated respiration at 50 ug/kg, iv; type: organism-based; details: in vivo, 0.05 mg/kg; summary of the method: as §2
Mus musculus [30] = test: Toxicity in Swiss-Webster mouse assessed as death at 50 ug/kg, iv measured within 30 secs; type: organism-based; details: in vivo, 0.05 mg/kg, 0.5 min; summary of the method: as §2
Mus musculus [31] = test: Toxicity in Swiss-Webster mouse assessed as tonic-clonic seizures at 50 ug/kg, iv measured within 30 secs; type: organism-based; details: in vivo, 0.05 mg/kg, 0.5 min; summary of the method: as §2
Mus musculus [32] = test: Toxicity in Swiss-Webster mouse assessed as elevated respiration at 40 ug/kg, iv; type: organism-based; details: in vivo, 0.04 mg/kg; summary of the method: as §2
Mus musculus [33] = test: Toxicity in Swiss-Webster mouse assessed as piloerection at 40 ug/kg, iv; type: organism-based; details: in vivo, 0.04 mg/kg; summary of the method: as §2
Mus musculus [34] = test: Toxicity in Swiss-Webster mouse assessed as piloerection at 50 ug/kg, iv; type: organism-based; details: in vivo, 0.05 mg/kg; summary of the method: as §2
Mus musculus [35] = test: Toxicity in Swiss-Webster mouse assessed as hyperactivity at 50 ug/kg, iv; type: organism-based; details: in vivo, 0.05 mg/kg; summary of the method: as §2
Mus musculus [36] = test: Toxicity in Swiss-Webster mouse assessed as elevated respiration at 40 ug/kg, iv measured within 1 min; type: organism-based; details: in vivo, 0.04 mg/kg; summary of the method: as §2

T4 sequence (P04757 whole entry): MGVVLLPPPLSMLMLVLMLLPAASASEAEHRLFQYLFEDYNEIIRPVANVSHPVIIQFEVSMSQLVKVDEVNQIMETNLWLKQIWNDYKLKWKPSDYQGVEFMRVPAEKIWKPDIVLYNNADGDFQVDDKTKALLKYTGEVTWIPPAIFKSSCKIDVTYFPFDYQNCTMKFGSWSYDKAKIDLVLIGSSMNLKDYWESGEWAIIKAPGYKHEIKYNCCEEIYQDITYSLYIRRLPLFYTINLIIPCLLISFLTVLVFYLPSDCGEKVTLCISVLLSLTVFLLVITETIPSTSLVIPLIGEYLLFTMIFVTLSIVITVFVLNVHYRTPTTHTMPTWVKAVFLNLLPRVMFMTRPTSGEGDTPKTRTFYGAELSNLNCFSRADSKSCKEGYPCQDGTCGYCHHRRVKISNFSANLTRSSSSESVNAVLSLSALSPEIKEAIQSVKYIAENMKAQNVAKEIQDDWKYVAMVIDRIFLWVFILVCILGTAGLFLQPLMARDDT
T4 sequence (P12392 whole entry): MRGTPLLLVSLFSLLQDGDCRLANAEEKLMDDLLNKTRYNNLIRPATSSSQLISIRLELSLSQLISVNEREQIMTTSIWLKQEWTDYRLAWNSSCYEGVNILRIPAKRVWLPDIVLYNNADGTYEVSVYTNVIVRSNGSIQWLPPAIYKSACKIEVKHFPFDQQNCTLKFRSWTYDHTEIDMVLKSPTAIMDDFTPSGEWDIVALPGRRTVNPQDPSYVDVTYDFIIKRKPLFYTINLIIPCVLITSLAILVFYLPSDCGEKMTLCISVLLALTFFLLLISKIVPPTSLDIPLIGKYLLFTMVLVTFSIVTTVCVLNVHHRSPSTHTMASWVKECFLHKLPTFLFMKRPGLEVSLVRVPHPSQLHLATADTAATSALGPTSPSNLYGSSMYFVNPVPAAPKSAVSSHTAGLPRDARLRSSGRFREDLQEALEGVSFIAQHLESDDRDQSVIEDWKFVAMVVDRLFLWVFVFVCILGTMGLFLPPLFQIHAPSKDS
T1 sequence (P17787 whole entry): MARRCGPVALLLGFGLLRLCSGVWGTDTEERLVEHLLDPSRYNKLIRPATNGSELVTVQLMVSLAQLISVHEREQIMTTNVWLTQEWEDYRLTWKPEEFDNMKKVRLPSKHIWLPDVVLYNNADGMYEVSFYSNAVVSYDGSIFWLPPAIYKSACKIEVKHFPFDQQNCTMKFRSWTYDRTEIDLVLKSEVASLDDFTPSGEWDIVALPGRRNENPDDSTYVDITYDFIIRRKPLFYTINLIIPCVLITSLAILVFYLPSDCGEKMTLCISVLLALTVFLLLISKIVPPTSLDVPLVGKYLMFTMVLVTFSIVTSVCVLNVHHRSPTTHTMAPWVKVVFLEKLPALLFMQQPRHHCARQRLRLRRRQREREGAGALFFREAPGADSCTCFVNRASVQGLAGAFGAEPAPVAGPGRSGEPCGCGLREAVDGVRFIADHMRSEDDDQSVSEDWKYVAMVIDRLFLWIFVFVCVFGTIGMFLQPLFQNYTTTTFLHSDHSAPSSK
T1 sequence (P43681 whole entry): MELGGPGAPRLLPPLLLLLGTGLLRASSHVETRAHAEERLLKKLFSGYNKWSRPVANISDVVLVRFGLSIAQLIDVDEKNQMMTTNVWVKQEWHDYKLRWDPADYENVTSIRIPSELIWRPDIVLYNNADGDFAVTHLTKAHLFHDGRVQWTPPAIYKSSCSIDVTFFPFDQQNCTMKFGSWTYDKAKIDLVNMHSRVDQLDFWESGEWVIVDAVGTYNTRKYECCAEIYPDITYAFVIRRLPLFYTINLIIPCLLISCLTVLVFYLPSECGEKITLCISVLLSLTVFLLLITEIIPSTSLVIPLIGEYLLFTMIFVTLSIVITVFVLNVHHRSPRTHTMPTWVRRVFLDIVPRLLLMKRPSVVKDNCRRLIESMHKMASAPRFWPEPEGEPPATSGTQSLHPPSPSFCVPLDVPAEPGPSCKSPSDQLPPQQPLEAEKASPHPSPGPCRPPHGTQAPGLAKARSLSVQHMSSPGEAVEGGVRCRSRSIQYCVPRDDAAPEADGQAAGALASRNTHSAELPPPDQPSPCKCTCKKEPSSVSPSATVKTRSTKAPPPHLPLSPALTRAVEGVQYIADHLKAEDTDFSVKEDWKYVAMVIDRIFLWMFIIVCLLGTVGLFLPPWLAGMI
Neuronal acetylcholine receptor subunit alpha-7 (Rattus norvegicus), sequence (Q05941 whole entry): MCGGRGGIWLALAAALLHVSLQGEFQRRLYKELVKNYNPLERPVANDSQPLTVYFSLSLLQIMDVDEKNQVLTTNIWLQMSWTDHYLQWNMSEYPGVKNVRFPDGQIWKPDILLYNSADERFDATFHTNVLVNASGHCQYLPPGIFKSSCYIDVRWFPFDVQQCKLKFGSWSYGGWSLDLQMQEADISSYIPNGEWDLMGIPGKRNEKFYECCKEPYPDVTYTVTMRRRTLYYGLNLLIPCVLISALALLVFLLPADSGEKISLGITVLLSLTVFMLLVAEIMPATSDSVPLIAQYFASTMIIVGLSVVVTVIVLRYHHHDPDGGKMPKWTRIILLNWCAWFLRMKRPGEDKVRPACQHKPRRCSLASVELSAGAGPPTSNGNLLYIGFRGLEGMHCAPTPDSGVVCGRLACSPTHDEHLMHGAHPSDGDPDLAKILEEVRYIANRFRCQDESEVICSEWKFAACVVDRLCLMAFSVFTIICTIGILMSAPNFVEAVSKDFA
T3 sequence (Q05941 whole entry): as above
T2 sequence (P09483 whole entry, the tested form may be a part): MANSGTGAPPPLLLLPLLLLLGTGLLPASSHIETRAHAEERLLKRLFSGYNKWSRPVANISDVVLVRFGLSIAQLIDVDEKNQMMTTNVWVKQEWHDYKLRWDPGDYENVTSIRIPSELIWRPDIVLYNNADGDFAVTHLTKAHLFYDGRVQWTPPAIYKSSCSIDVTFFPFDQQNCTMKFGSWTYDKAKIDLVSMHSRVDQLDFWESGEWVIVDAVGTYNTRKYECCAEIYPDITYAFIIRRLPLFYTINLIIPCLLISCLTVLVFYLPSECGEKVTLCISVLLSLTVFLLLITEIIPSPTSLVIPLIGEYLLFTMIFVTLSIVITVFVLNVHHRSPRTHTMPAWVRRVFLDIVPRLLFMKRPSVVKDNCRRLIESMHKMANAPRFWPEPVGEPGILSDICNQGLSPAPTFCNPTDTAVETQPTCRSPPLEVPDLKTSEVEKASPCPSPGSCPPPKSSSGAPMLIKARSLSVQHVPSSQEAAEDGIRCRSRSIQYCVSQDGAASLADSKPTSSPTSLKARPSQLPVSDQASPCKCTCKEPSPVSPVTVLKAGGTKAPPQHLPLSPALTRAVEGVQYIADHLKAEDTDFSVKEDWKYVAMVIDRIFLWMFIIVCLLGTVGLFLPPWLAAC
T2 sequence (P12390 whole entry, the tested form may be a part): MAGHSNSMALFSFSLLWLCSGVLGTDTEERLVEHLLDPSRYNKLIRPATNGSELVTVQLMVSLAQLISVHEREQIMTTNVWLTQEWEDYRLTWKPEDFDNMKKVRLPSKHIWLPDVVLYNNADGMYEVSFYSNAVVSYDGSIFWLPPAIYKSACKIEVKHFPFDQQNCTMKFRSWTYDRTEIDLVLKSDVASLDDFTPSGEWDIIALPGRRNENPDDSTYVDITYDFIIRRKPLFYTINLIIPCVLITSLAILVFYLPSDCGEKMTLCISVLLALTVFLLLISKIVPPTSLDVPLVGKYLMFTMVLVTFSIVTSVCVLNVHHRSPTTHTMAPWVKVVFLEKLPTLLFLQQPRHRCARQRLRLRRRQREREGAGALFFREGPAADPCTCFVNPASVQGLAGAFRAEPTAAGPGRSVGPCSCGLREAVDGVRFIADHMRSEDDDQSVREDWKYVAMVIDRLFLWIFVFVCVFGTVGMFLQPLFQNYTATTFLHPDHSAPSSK
Neuronal acetylcholine receptor; alpha3/beta2, sequence (P04757 whole entry): as the sequence (P04757 whole entry) above
Neuronal acetylcholine receptor; alpha3/beta2, sequence (P12390 whole entry): as the sequence (P12390 whole entry, the tested form may be a part) above

SMILES | EC50 [1] | LD50 (Mus musculus [2]) | Emax [3] | Emax [4] | LD50 (Mus musculus [5]) | EC50 [6] | Ki [7] | Ki [8] | Imax [11] | EC50 [12] | Ratio Ki (Homo sapiens [13]) | EC50 [15] | Imax [16] | Ki [17] | Ratio EC50 (Homo sapiens [18]) | Ki [19] | further results
CN1CCC[C@H]1c1ccccc1 | 2100 nM | 0.3 mg/kg |  |  |  |  |  |  |  |  |  |  |  |  |  |  | 
O=c1cccc2n1C[C@@H]1CNC[C@H]2C1 [CYTISINICLINE] |  | 1.73 mg/kg |  |  |  |  |  |  |  |  |  |  |  |  |  |  | 
Clc1ccc(C2CC3CCC2N3)cn1 (racemic) [EPIBATIDINE] |  |  | 135% | 114% | 0.0015 mg/kg |  |  |  |  |  |  |  |  |  |  |  | 
Clc1ccc2c(n1)O[C@@]13CC[C@@H]1NC[C@@H]23 [PHANTASMIDINE] | 56000 nM |  | 110% | 53% | > 10 mg/kg | 45 nM | 130 nM | 29 nM | 1.02% | 27000 nM | 33 | 21000 nM | 0.43% | 12 nM | 0.49 | 390 nM | Activity (Mus musculus [9]): Toxic; Activity (Mus musculus [10]): Toxic; Activity (Mus musculus [14]): Toxic
Clc1ccc2c(n1)OC13CCC1NCC23 (racemic) | 200 nM |  | 42% | 91% | 0.27 mg/kg | 3.1 nM | 5.4 nM | 1.1 nM | 1.08% | 750 nM | 31 | 9900 nM | 0.32% | 0.35 nM | 3.7 | 11 nM | EC50 [20]: 29000 nM; EC50 [21]: 19000 nM; Activity [22]: inactive; Imax [23]: 0.25%; Imax [24]: 0.79%; Activity [25]: inactive; Ratio EC50 (Rattus norvegicus): 3200; Activity [26]: inactive; Activity [27]: inactive
Clc1ccc2c(n1)O[C@]13CC[C@H]1NC[C@H]23 | 200 nM |  | 45% | 91% | 0.072 mg/kg | 1.5 nM | 4.4 nM | 0.87 nM | 1.1% | 570 nM | 34 | 4000 nM | 0.37% | 0.27 nM | 2.9 | 9.1 nM | Activity (Mus musculus [28]): Non-Toxic; Activity (Mus musculus [29]): Toxic; Activity (Mus musculus [30]): Toxic; Activity (Mus musculus [31]): Toxic; Activity (Mus musculus [32]): Toxic; Activity (Mus musculus [33]): Toxic; Activity (Mus musculus [34]): Toxic; Activity (Mus musculus [35]): Toxic; Activity (Mus musculus [36]): Non-Toxic
